Each structure is given as a SMILES string. Active and inactive are the calls of the source. No cut-off for these calls is given here.

In series [1] the test system is T-cell line. Description: Immunosuppressive activity in human T cells assessed as reduction in anti-CD3/anti-CD28 antibody-induced cell proliferation incubated for 72 hrs by CFSE based flow cytometry. It counts as functional. The procedure, abridged:
(§1)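 Cells (10^6 cells/mL) labelled with 2.5 μM CFSE at 37 °C for 10 min. T cells from healthy donors (95% purity) were activated with plate-bound anti-CD3 (2 μg/mL) plus soluble anti-CD28 (1 μg/mL). Alternatively, PBMCs were mixed with equal numbers of 3000-rad-irradiated allogeneic PBMCs. Cells were cultured with or without drug for 72 h in RPMI 1640 with 10% FBS, and CFSE dilution was read by flow cytometry. Unstimulated cells served as 0% and stimulated untreated cells as 100%. IC50 was calculated from these.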
On the technique in general: In flow cytometry, cells or beads pass a laser one at a time.

Series [2] deals with T-cell line. The series can be described thus: Induction of cell cycle arrest in anti-CD3/anti-CD28 antibody-stimulated human T cells assessed as accumulation at S phase at 0.1 uM incubated for 72 hrs by flow cytometry (reference value: 18.1%). It counts as functional.
Series [3] concerns T-cell line. The series can be described thus: Effect on anti-CD3/anti-CD28 antibody-induced cell activation in human T cells assessed as effect on CD69 expression at 0.2 uM incubated for 24 hrs by flow cytometry (reference value: 41.2%). The format is functional.
Series [4] relates to T-cell line. Description: Effect on anti-CD3/anti-CD28 antibody-induced cell activation in human T cells assessed as effect on CD69 expression at 1 uM incubated for 24 hrs by flow cytometry (reference value: 41.2%). The format is functional.
In series [5] the test system is T-cell line. Description: Induction of cell cycle arrest in anti-CD3/anti-CD28 antibody-stimulated human T cells assessed as accumulation at G2/M phase at 0.2 uM incubated for 72 hrs by flow cytometry (reference value: 15.3%). The format is functional.
Series [6] has as its system T-cell line. Description: Induction of cell cycle arrest in anti-CD3/anti-CD28 antibody-stimulated human T cells assessed as accumulation at G0/G1 phase at 0.2 uM incubated for 72 hrs by flow cytometry (reference value: 66.6%). The format is functional.
For series [7], the system named is T-cell line. Description: Induction of cell cycle arrest in anti-CD3/anti-CD28 antibody-stimulated human T cells assessed as accumulation at G0/G1 phase at 1 uM incubated for 72 hrs by flow cytometry (reference value: 66.6%). It counts as functional.
In series [8] the test system is T-cell line. Description: Effect on anti-CD3/anti-CD28 antibody-induced cell activation in human T cells assessed as effect on CD69 expression at 0.2 to 5 uM incubated for 24 hrs by flow cytometry. It counts as functional, cell-based.
The test system of series [9] is T-cell line. The series can be described thus: Induction of cell cycle arrest in anti-CD3/anti-CD28 antibody-stimulated human T cells assessed as accumulation at S phase at 1 uM incubated for 72 hrs by flow cytometry (reference value: 18.1%). The format is functional.
Series [10] has as its system T-cell line. The series can be described thus: Effect on anti-CD3/anti-CD28 antibody-induced cell activation in human T cells assessed as effect on CD69 expression at 5 uM incubated for 24 hrs by flow cytometry (reference value: 41.2%). The format is functional.
Series [11] deals with T-cell line. The series can be described thus: Induction of cell cycle arrest in anti-CD3/anti-CD28 antibody-stimulated human T cells assessed as accumulation at G2/M phase at 5 uM incubated for 72 hrs by flow cytometry (reference value: 15.3%). It counts as functional.
The subject of series [12] is T-cell line. The series can be described thus: Inhibition of IL17 production in anti-CD3/anti-CD28 antibody-stimulated human T cells at 0.2 to 5 uM incubated for 48 hrs by ELISA. It counts as functional, cell-based. The procedure, abridged: (§2)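 Human T cells (10^6 cells/mL) treated with 0.2, 1 or 5 μM drug, LY-294002 (50 μM) or vehicle and activated with anti-CD3 (2 μg/mL) plus soluble anti-CD28 (1 μg/mL) for 48 h. Supernatant IL-6 and IL-17 were quantified by ELISA against recombinant cytokine standard curves. Mean ± SEM, n = 5 per group, three independent experiments.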
Background: In an ELISA, binding on a coated surface is turned into a signal by an enzyme label.

Series [13] deals with T-cell line. The series can be described thus: Induction of cell cycle arrest in anti-CD3/anti-CD28 antibody-stimulated human T cells assessed as accumulation at G2/M phase at 1 uM incubated for 72 hrs by flow cytometry (reference value: 15.3%). The format is functional.
Series [14] relates to T-cell line. Description: Induction of cell cycle arrest in anti-CD3/anti-CD28 antibody-stimulated human T cells assessed as accumulation at G0/G1 phase at 5 uM incubated for 72 hrs by flow cytometry (reference value: 66.6%). The format is functional.
For series [15], the system named is T-cell line. Description: Effect on anti-CD3/anti-CD28 antibody-induced cell activation in human T cells assessed as effect on CD25 expression at 0.2 uM incubated for 24 hrs by flow cytometry (reference value: 69.1%). The format is functional.
A further series has as its system PBMC. The series can be described thus: Cytotoxicity in human PBMC cells assessed as reduction in cell viability at 20 to 320 uM incubated for 72 hrs by CCK8 assay. It counts as cell-based. The procedure, abridged:
(§3)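 Naive human T cells or PBMCs (10^6 cells/mL) exposed to 20, 40, 80, 160 or 320 μM or vehicle for 72 h. Viability read by CCK-8 as OD450, with untreated cells set to 100%. Mean ± SEM, n = 5 per group, three independent experiments.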

For series [16], the system named is T-cell line. The series can be described thus: Immunosuppressive activity in human T cells assessed as reduction in alloantigen stimulation-induced cell proliferation incubated for 72 hrs by CFSE based flow cytometry. It counts as functional. The procedure, abridged: as §1
Series [17] deals with T-cell line. Description: Induction of cell cycle arrest in anti-CD3/anti-CD28 antibody-stimulated human T cells assessed as accumulation at S phase at 0.2 uM incubated for 72 hrs by flow cytometry (reference value: 18.1%). The format is functional.
In series [18] the test system is T-cell line. Description: Induction of cell cycle arrest in anti-CD3/anti-CD28 antibody-stimulated human T cells assessed as accumulation at S phase at 5 uM incubated for 72 hrs by flow cytometry (reference value: 18.1%). The format is functional.
Series [19] concerns T-cell line. Description: Effect on anti-CD3/anti-CD28 antibody-induced cell activation in human T cells assessed as effect on CD25 expression at 5 uM incubated for 24 hrs by flow cytometry (reference value: 69.1%). It counts as functional.
The subject of series [20] is T-cell line. The series can be described thus: Cytotoxicity in human T cells assessed as reduction in cell viability at 20 to 320 uM incubated for 72 hrs by CCK8 assay. It counts as cell-based. The procedure, abridged: as §3
In series [21] the test system is T-cell line. The series can be described thus: Effect on anti-CD3/anti-CD28 antibody-induced cell activation in human T cells assessed as effect on CD25 expression at 0.2 to 5 uM incubated for 24 hrs by flow cytometry. It counts as functional, cell-based.
Series [22] deals with T-cell line. The series can be described thus: Effect on anti-CD3/anti-CD28 antibody-induced cell activation in human T cells assessed as effect on CD25 expression at 1 uM incubated for 24 hrs by flow cytometry (reference value: 69.1%). The format is functional.
The test system of series [23] is T-cell line. Description: Inhibition of IL6 production in anti-CD3/anti-CD28 antibody-stimulated human T cells at 0.2 to 5 uM incubated for 48 hrs by ELISA. It counts as functional, cell-based. The procedure, abridged: as §2
Series [24] relates to T-cell line. The series can be described thus: Effect on anti-CD3/anti-CD28 antibody-induced cell activation in human T cells assessed as effect on CD25 expression at 0.1 uM incubated for 24 hrs by flow cytometry (reference value: 69.1%). The format is functional.
Series [25] relates to T-cell line. Description: Effect on anti-CD3/anti-CD28 antibody-induced cell activation in human T cells assessed as effect on CD69 expression at 0.1 uM incubated for 24 hrs by flow cytometry (reference value: 41.2%). The format is functional.

Consider `O=C1[C@H]2CN3CCC[C@]45CC[C@@]6(Nc7ccccc7[C@@]26[C@@H]34)[C@@]1(O)C5`, for which the IC50 in the series with T-cell line [1] came out at 25.4 µM.

Take `COC(=O)N1c2c(OC)cccc2[C@@]23[C@H]4CN5CCC[C@@](CC[C@]12C(=O)O)(CC4=O)[C@H]53`: in the series on T-cell line [1], the IC50 was 27.8 µM.

Take `C[N+]12CCC[C@]34CC[C@@]5(Nc6ccccc6[C@]5(CC1)[C@H]32)[C@H](C(=O)[O-])C4` (some centres undefined): the IC50 in the series on T-cell line [1] was 21.6 µM.

With `CC(=O)O[C@H]1C(=O)[C@@]2(C)[C@H]([C@H](OC(=O)c3ccccc3)[C@]3(O)C[C@H](OC(=O)[C@H](O)[C@@H](NC(=O)c4ccccc4)c4ccccc4)C(C)=C1C3(C)C)[C@]1(OC(C)=O)CO[C@@H]1C[C@@H]2O` [PACLITAXEL], in the series on T-cell line [2], the Activity is listed as 16.9%.

For `CC[C@]12CCCn3ccc(c31)-c1ccccc1NC(=O)CC2` [RHAZINILAM], the Activity in the series with T-cell line [3] was 41.1%; in the series with T-cell line [4], 42.4%; in the series with T-cell line [5], 16.7%; in the series on T-cell line [6], 66.5%; in the series on T-cell line [7], 57.4%; in the series on T-cell line [9] it was 19.7%. Moreover, the Activity with T-cell line [10] is reported as 41.6%; in the series on T-cell line [11], 40.3%; in the series on T-cell line [13], 22.9%; in the series with T-cell line [14] it was 42.1%; with T-cell line [15], 68.8%; with PBMC it was “Non-Toxic”. The Activity in the series with T-cell line [17] was 16.8%; in the series on T-cell line [18] it was 17.6%; in the series on T-cell line [19], 69.3%; with T-cell line [20], “Non-Toxic”; in the series with T-cell line [22], 70.3%. Further, the outcome in the series on T-cell line [8] and in the series with T-cell line [21] was inactive. Further, the inhibition entry in the series with T-cell line [12] and in the series on T-cell line [23] was “Active” throughout. Besides, the IC50 in the series on T-cell line [1] came to 1 µM; in the series with T-cell line [16] it was 1.1 µM.

Consider `C=CC[C@@H]1/C=C(\C)C[C@H](C)C[C@H](OC)[C@H]2O[C@@](O)(C(=O)C(=O)N3CCCC[C@H]3C(=O)O[C@H](/C(C)=C/[C@@H]3CC[C@@H](O)[C@H](OC)C3)[C@H](C)[C@@H](O)CC1=O)[C@H](C)C[C@@H]2OC` [TACROLIMUS ANHYDROUS], for which the Activity with T-cell line [24] turned out to be 6.8%; in the series on T-cell line [25] it was 13.1%.

For orientation: IC50 means the point on the concentration scale where inhibition reaches its midpoint.
